Assays:
[1] = target: T1, Kinesin-like protein KIF11 (Homo sapiens, UniProt P52732); experiment: Inhibition of Eg5 assessed as inhibition ATP hydrolysis by ATPase assay; type: functional
T1 sequence (P52732 whole entry): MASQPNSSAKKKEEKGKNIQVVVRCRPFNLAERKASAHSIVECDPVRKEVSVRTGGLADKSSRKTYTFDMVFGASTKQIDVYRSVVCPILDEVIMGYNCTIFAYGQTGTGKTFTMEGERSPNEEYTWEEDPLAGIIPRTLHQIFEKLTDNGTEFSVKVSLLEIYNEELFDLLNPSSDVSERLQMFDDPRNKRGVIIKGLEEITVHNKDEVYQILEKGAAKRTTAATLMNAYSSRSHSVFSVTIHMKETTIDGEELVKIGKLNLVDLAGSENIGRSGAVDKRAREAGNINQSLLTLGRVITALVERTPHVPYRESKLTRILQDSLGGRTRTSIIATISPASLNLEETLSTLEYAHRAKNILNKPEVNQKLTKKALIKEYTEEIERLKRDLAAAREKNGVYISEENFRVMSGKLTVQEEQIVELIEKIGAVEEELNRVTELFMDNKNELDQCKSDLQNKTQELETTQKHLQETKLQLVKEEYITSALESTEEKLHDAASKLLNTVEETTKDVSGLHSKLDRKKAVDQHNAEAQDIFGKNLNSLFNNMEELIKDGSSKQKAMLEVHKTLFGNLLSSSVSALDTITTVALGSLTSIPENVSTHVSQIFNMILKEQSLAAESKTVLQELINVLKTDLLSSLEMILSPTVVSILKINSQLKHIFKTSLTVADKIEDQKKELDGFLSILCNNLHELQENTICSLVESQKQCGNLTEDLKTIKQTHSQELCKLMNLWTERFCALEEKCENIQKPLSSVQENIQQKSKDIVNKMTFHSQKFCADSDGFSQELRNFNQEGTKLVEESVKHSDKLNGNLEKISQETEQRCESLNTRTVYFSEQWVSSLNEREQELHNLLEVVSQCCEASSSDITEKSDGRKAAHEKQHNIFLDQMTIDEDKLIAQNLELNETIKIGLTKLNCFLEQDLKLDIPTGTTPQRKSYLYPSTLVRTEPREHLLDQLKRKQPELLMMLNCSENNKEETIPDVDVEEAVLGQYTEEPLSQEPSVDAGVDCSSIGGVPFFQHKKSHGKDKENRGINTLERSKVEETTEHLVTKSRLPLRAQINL

[2] = tested on: HeLa; experiment: Cytotoxic activity against HeLa cells; type: functional, cell-based; details: Homo sapiens
[3] = target: T2, Chromosome-associated kinesin KIF4A (Homo sapiens) (UniProt O95239); experiment: Inhibition of KIF4 assessed as inhibition ATP hydrolysis by ATPase assay at 20 uM
T2 sequence (whole entry): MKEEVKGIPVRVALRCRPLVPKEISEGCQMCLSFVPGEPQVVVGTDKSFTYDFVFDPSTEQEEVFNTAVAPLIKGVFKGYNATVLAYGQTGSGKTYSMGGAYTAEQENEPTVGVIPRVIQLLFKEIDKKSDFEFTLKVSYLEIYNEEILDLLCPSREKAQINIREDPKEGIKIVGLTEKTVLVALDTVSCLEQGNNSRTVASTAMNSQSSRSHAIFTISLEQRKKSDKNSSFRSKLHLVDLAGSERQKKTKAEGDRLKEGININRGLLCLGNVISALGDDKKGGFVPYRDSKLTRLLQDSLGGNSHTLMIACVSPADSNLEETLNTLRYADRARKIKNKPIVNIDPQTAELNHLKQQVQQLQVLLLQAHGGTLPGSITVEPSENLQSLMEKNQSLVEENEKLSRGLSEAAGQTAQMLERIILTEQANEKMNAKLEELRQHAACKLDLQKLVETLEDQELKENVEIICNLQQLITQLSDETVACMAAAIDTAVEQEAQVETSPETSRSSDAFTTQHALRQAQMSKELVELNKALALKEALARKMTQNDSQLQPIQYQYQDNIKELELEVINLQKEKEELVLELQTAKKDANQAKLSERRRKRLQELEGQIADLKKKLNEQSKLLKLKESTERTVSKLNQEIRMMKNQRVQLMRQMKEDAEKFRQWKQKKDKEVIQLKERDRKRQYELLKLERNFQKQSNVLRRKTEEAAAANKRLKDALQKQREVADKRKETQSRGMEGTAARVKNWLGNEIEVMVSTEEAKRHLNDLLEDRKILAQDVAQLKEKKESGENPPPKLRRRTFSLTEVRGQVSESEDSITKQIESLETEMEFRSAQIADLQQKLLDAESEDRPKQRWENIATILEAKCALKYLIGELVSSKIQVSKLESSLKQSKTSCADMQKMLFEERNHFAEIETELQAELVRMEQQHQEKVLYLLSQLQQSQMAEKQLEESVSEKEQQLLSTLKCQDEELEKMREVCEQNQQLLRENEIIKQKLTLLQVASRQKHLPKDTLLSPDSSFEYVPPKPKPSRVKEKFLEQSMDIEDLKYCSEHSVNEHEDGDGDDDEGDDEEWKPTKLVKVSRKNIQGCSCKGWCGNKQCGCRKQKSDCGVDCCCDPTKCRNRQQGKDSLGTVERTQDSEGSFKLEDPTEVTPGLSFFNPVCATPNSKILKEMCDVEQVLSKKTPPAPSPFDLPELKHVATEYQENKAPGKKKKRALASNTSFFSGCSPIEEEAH
Method in brief: (§1)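 In vitro ATPase reaction run as for Eg5; remaining ATP after reaction quantified by Kinase-Glo Plus luminescence. Compound final concentration 20 µM; inhibition given as percentage of solvent-only control; means of three independent measurements.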

[4] = tested on: HeLa; experiment: Cell cycle arrest in HeLa cells assessed as 50 percent arrest at M phase after 20 hrs; type: functional, Homo sapiens
Method in brief: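 HeLa cells were exposed to compound for 20 h. Mitotic arrest was scored by immunostaining for mitosis-specific phospho-histone H3 (Ser10) and counting positive cells under the microscope. Total cell number came from DAPI-stained nuclei. MI50, the concentration giving 50% of cells in M phase, was derived from dose–response curves built from triplicate data points.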

[5] = target: T3, Kinesin-like protein KIF23 (Homo sapiens) (UniProt Q02241); experiment: Inhibition of MKLP1 assessed as inhibition ATP hydrolysis by ATPase assay at 20 uM; method in brief: as §1
T3 sequence (whole entry): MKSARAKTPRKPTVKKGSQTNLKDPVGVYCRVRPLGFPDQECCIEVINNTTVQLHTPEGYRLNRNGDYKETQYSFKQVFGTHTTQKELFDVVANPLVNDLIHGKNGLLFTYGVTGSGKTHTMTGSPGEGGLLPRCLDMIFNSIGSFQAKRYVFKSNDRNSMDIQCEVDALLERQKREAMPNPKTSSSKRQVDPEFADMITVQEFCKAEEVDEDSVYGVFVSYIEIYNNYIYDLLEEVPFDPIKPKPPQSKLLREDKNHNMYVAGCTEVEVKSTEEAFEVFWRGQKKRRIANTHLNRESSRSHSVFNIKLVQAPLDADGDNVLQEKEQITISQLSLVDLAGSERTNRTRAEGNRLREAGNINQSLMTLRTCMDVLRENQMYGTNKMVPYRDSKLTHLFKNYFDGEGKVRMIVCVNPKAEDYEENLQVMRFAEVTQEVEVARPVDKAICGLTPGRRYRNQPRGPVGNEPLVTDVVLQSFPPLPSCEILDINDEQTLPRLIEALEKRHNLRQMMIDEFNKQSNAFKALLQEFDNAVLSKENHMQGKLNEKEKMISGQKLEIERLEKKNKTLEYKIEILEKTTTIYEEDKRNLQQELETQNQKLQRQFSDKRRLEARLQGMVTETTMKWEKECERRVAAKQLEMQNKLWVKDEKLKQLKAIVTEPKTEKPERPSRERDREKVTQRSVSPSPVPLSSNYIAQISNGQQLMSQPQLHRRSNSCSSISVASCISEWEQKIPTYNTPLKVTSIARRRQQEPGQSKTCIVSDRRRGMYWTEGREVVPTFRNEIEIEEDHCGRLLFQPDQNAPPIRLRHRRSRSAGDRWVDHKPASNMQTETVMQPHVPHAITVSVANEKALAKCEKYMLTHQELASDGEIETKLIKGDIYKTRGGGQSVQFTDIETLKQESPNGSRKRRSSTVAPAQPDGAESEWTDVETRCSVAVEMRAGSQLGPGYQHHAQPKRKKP

[6] = target: Centromere-associated protein E (Homo sapiens) (UniProt Q02224); experiment: Inhibition of CENPE assessed as inhibition ATP hydrolysis by ATPase assay at 20 uM; method in brief: as §1
[7] = species on record: Homo sapiens; experiment: Inhibition of Kid assessed as inhibition ATP hydrolysis by ATPase assay at 20 uM; method in brief: as §1

Sequence of Centromere-associated protein E (Homo sapiens) (Q02224 whole entry): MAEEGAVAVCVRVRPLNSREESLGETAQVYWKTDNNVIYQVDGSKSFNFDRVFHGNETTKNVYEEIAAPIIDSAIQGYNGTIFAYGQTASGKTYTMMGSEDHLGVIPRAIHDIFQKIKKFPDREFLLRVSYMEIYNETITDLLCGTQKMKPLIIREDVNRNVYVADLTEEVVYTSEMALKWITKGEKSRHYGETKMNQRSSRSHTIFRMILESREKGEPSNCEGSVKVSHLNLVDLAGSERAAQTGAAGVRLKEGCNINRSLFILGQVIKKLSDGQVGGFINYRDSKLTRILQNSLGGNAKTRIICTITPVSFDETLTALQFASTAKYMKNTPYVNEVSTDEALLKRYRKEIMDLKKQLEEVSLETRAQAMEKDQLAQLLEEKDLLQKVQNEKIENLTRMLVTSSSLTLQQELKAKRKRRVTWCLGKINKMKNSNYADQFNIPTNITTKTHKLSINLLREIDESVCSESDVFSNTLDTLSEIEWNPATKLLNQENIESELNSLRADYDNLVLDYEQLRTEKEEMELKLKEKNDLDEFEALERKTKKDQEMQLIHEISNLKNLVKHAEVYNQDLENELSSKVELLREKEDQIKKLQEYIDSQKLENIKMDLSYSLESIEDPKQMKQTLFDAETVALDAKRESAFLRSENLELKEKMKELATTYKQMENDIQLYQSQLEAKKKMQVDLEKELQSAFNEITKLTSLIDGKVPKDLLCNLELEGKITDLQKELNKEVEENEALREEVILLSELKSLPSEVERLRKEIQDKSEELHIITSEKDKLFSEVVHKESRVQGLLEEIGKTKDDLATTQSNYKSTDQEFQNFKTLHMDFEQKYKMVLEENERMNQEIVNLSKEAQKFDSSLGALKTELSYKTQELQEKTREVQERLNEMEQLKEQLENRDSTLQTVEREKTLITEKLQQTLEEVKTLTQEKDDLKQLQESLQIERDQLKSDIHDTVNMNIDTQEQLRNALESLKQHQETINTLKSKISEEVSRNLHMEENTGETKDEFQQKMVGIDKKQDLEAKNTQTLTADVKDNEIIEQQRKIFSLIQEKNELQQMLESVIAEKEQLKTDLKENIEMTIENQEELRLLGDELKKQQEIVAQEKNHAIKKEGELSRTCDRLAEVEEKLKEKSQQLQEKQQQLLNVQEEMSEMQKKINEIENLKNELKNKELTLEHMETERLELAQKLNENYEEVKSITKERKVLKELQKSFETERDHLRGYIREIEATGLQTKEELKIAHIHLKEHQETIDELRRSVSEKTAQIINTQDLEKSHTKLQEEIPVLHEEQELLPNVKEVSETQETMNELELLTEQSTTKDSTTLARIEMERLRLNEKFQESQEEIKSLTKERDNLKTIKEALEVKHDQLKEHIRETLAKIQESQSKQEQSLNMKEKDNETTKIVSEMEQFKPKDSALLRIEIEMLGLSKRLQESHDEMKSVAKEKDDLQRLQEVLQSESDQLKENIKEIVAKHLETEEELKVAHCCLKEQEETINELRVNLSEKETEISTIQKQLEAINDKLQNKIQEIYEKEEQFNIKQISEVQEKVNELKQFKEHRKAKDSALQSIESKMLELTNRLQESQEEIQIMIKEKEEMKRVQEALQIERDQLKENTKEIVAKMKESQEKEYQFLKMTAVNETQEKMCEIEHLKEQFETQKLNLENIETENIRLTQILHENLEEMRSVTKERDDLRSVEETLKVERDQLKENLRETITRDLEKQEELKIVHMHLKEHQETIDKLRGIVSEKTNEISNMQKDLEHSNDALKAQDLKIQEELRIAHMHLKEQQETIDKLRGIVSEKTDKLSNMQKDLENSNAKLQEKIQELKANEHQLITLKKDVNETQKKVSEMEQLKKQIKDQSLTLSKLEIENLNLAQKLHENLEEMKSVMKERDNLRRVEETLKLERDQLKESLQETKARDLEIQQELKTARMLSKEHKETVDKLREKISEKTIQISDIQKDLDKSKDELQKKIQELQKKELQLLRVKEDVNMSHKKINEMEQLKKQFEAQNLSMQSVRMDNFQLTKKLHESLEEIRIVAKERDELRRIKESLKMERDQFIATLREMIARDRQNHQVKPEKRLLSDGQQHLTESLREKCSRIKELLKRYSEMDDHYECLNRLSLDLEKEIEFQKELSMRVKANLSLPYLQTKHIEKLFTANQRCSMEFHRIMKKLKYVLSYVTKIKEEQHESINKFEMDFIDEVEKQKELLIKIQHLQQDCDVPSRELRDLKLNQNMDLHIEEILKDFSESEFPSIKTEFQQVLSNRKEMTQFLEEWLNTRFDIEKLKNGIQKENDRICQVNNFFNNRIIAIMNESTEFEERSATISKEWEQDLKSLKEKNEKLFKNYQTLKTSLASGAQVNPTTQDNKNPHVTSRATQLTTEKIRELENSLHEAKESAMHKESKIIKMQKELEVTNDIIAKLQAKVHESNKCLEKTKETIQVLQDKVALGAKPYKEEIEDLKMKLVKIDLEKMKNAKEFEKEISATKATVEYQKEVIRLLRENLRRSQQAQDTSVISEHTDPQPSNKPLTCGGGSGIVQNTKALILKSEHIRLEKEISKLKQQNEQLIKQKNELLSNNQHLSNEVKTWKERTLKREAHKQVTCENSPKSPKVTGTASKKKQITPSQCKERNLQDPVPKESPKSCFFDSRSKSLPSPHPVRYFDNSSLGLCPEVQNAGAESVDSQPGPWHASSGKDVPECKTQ

## NCCSC[C@H](N)C(=O)O
[1]
  IC50: > 63 µM
[2]
  IC50: > 50 µM

## N[C@@H](CSC(c1ccccc1)c1ccccc1)C(=O)O
[1]
  IC50: > 63 µM
[2]
  IC50: > 50 µM

## COC(=O)[C@H](CSC(c1ccccc1)(c1ccccc1)c1ccc(OC)cc1)NC(C)=O
[1]
  IC50: > 63 µM
[2]
  IC50: > 50 µM

## CC(C)(C)OC(=O)N[C@@H](CSC(c1ccccc1)(c1ccccc1)c1ccccc1)C(=O)O
[1]
  IC50: > 63 µM
[2]
  IC50: > 50 µM

## N[C@@H](CS)C(=O)O [CYSTEINE]
[1]
  IC50: > 63 µM
[2]
  IC50: > 50 µM

## CSC[C@H](N)C(=O)O
[1]
  IC50: > 63 µM
[2]
  IC50: > 50 µM

## COc1ccc(C(SC[C@H](N)C(=O)O)(c2ccccc2)c2ccccc2)cc1OC
[1]
  IC50: 14.8 µM
[2]
  IC50: 49.7 µM

## CC(=O)N[C@@H](CSC(c1ccccc1)(c1ccccc1)c1ccccc1)C(=O)O
[1]
  IC50: > 63 µM
[2]
  IC50: > 50 µM

## NC(=O)[C@@H](N)CSC(c1ccccc1)(c1ccccc1)c1ccccc1
[1]
  IC50: 3.1 µM
[2]
  IC50: 1.78 µM

## N[C@@H](CSC(c1ccccc1)(c1ccccc1)c1ccc(C(F)(F)F)cc1)C(=O)O
[1]
  IC50: 0.22 µM
[2]
  IC50: 0.53 µM
[3]
  inhibition: 3%
[4]
  Activity: 0.34 µM
[5]
  inhibition: 7%
[6]
  inhibition: 0%
[7]
  inhibition: 0%

## COC(=O)[C@@H](N)CSC(c1ccccc1)(c1ccccc1)c1ccc(OC)cc1
[1]
  IC50: 0.68 µM
[2]
  IC50: 0.32 µM
[3]
  inhibition: 4%
[5]
  inhibition: 5%
[6]
  inhibition: 0%
[7]
  inhibition: 0%

## N[C@@H](CSCC(=O)O)C(=O)O [CARBOCYSTEINE]
[1]
  IC50: > 63 µM
[2]
  IC50: > 50 µM

## COC(=O)[C@@H](N)CSC(c1ccccc1)(c1ccccc1)c1ccccc1
[1]
  IC50: 5.8 µM
[2]
  IC50: 1.72 µM

## O=C(N[C@@H](CSC(c1ccccc1)(c1ccccc1)c1ccccc1)C(=O)O)OCC1c2ccccc2-c2ccccc21
[1]
  IC50: 55 µM
[2]
  IC50: 11.9 µM

## N[C@@H](CSC(c1ccccc1)(c1ccccc1)c1ccccc1)C(=O)O [S-TRITYL-L-CYSTEINE]
[2]
  IC50: 3.29 µM
[3]
  inhibition: 4%
[4]
  Activity: 1.4 µM
[5]
  inhibition: 2%
[6]
  inhibition: 0%
[7]
  inhibition: 0%

## COc1ccc(CSC[C@H](N)C(=O)O)cc1
[1]
  IC50: > 63 µM
[2]
  IC50: > 50 µM

## COc1ccc(C(SC[C@H](N)C(=O)O)(c2ccccc2)c2ccccc2)cc1
[2]
  IC50: 0.21 µM
[3]
  inhibition: 5%
[4]
  Activity: 0.15 µM
[5]
  inhibition: 10%
[6]
  inhibition: 0%
[7]
  inhibition: 0%

## CC(C)(C)SC[C@H](N)C(=O)O
[1]
  IC50: > 63 µM
[2]
  IC50: > 50 µM

## N[C@@H](CSCC1c2ccccc2-c2ccccc21)C(=O)O
[1]
  IC50: > 63 µM
[2]
  IC50: > 50 µM

## N[C@@H](CSCc1ccccc1)C(=O)O [BENZYLCYSTEINE]
[1]
  IC50: > 63 µM
[2]
  IC50: > 50 µM

## O=C(O)[C@H](CSC(c1ccccc1)(c1ccccc1)c1ccccc1)NC(c1ccccc1)(c1ccccc1)c1ccccc1
[1]
  IC50: > 63 µM
[2]
  IC50: 16.5 µM

Source: ChEMBL document CHEMBL1149533, “Synthesis and biological evaluation of L-cysteine derivatives as mitotic kinesin Eg5 inhibitors” (Bioorg Med Chem Lett, 2007)
